Reference: ChEMBL document CHEMBL1125349 (J Med Chem, 1992)
Non-standard residues stand in square brackets, D forms with d. Residues, ends and D or L forms follow the SMILES beside them. Ava = NCCCCC(=O)O

Legend:
Neuromedin-K receptor = target: T1, Neuromedin-K receptor (Rattus norvegicus, UniProt P16177); assay: In vitro agonistic activity against tachykinin receptor 3 of everted rat protal vein.; type: functional
T1 sequence (P16177 whole entry): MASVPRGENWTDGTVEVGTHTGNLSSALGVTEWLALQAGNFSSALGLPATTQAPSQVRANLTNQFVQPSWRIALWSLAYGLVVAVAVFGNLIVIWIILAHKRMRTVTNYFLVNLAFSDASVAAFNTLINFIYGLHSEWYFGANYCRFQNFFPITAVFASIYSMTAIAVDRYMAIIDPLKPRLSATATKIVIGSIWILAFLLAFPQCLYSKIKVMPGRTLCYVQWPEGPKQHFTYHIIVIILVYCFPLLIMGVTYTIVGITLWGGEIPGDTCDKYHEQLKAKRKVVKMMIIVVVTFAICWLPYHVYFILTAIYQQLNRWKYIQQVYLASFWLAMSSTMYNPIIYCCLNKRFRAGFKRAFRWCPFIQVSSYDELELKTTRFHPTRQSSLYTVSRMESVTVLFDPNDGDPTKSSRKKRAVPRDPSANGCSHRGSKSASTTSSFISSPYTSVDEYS
How it was run: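 Everted isolated portal vein segments from male AH/A rats, 3-mL baths at 37 °C, 0.5 g resting tension, modified Krebs-Henseleit medium, isotonic contractions. […] Equipotent molar ratios were calculated and related to the reference agonist's mean EC50.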

Substance-K receptor = target: T2, Substance-K receptor (Rattus norvegicus, UniProt P16610); assay: In vitro agonistic activity against tachykinin receptor 2 of rat colon muscularis mucosae.; type: functional
T2 sequence (P16610 whole entry): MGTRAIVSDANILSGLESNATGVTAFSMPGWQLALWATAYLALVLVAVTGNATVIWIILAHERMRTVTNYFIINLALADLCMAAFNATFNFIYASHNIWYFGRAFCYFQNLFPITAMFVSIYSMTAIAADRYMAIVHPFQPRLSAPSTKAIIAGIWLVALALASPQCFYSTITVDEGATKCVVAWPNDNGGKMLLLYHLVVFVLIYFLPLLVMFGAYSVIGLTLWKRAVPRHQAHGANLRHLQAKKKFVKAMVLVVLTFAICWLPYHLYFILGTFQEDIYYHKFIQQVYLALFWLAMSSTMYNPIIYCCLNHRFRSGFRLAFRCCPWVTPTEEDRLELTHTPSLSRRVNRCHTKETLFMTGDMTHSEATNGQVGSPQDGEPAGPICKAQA
How it was run: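 Colon muscularis mucosae from male AH/A rats (250-350 g), 3-mL baths, 0.5 g resting tension, 35 °C, with atropine, mepyramine, methysergide and indomethacin (1 µM each). Isotonic contraction was recorded.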

Substance-P receptor = Substance-P receptor (Cavia porcellus, UniProt P30547); assay: In vitro agonistic activity against tachykinin receptor 1 of guinea pig ileum longitudinal smooth muscle.; type: functional, tissue-based
Chain of Substance-P receptor (P30547 whole entry): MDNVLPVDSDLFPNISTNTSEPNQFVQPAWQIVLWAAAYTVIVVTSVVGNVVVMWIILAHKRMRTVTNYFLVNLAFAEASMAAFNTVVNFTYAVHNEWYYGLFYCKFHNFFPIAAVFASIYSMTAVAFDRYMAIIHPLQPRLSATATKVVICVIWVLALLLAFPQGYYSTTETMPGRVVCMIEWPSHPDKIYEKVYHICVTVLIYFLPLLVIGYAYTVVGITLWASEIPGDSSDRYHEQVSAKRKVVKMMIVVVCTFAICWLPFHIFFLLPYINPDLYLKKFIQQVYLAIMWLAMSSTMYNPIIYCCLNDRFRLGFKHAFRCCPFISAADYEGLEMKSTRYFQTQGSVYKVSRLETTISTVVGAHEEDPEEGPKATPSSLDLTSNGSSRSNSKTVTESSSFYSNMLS

Compound | EC50 (Neuromedin-K receptor) | EC50 (Substance-K receptor) | EC50 (Substance-P receptor)
CSCC[C@H](NC(=O)[C@H](CC(C)C)N1CC[C@@H](NC(=O)[C@@H](NC(=O)[C@H](Cc2ccccc2)NC(=O)[C@H](CO)NC(=O)[C@H](CC(=O)O)NC(=O)[C@@H](N)CCCCN)C(C)C)C1=O)C(N)=O | 1.18 µM | 0.0037 µM | 4.24 µM
CSCC[C@H](NC(=O)[C@H](CC(C)C)N1CC2CCN(C(=O)[C@@H](NC(=O)[C@H](Cc3ccccc3)NC(=O)[C@H](CO)NC(=O)[C@H](CC(=O)O)NC(=O)[C@@H](N)CCCCN)C(C)C)C2C1=O)C(N)=O (stereo not given in full) | 2.72 µM | 0.059 µM | 1.13 µM
CSCC[C@H](NC(=O)[C@H](CC(C)C)N1CC[C@]2(CCCN2C(=O)[C@H](Cc2ccccc2)NC(=O)[C@H](Cc2ccccc2)NC(=O)CCCCN)C1=O)C(N)=O | – | 1.39 µM | 0.307 µM
CSCC[C@H](NC(=O)[C@H](CC(C)C)N1C[C@H]2CCN(C(=O)[C@H](Cc3ccccc3)NC(=O)[C@H](Cc3ccccc3)NC(=O)CCCCN)[C@H]2C1=O)C(N)=O | > 18 µM | 0.015 µM | 0.545 µM
CSCC[C@H](NC(=O)[C@H](CC(C)C)N1CCC(NC(=O)[C@@H](NC(=O)[C@H](Cc2ccccc2)NC(=O)[C@H](CO)NC(=O)[C@H](CC(=O)O)NC(=O)[C@H](CCCCN)NC(C)=O)C(C)C)C1=O)C(N)=O (stereo not given in full) | – | 0.0013 µM | 0.044 µM
CSCC[C@H](NC(=O)[C@H](CC(C)C)N1CCC(NC(=O)[C@H](Cc2ccccc2)NC(=O)[C@H](Cc2ccccc2)NC(=O)CCCCN)C1=O)C(N)=O (stereo not given in full) | 10.6 µM | 0.062 µM | 0.086 µM
CSCC[C@H](NC(=O)[C@H](CC(C)C)NC(=O)[C@H]1CCCN1C(=O)[C@H](Cc1ccccc1)NC(=O)[C@H](Cc1ccccc1)NC(=O)CCCCN)C(N)=O | > 30 µM | 0.092 µM | 0.83 µM
CSCC[C@H](NC(=O)[C@H](CC(C)C)N1CC2CCN(C(=O)[C@H](Cc3ccccc3)NC(=O)[C@H](Cc3ccccc3)NC(=O)[C@H](CO)NC(=O)[C@H](CC(=O)O)NC(=O)[C@@H](N)CCCCN)C2C1=O)C(N)=O (stereo not given in full) | 2.63 µM | 0.045 µM | 1.03 µM
CSCC[C@H](NC(=O)[C@H](CC(C)C)NC(=O)CNC(=O)[C@@H](NC(=O)[C@H](Cc1ccccc1)NC(=O)[C@H](CO)NC(=O)[C@H](CC(=O)O)NC(=O)[C@@H](N)CCCCN)C(C)C)C(N)=O | 0.87 µM | 0.003 µM | 0.061 µM
CSCC[C@H](NC(=O)[C@@H](CC(C)C)N1C[C@H]2CCN(C(=O)[C@H](Cc3ccccc3)NC(=O)[C@H](Cc3ccccc3)NC(=O)CCCCN)[C@H]2C1=O)C(N)=O | > 47 µM | 2.1 µM | 5.23 µM
CSCC[C@H](NC(=O)[C@H](CC(C)C)N1C[C@@H]2CCN(C(=O)[C@H](Cc3ccccc3)NC(=O)[C@H](Cc3ccccc3)NC(=O)CCCCN)[C@@H]2C1=O)C(N)=O | > 8.21 µM | 1.19 µM | 37.7 µM
CSCC[C@H](NC(=O)[C@@H](CC(C)C)N1C[C@@H]2CCN(C(=O)[C@H](Cc3ccccc3)NC(=O)[C@H](Cc3ccccc3)NC(=O)CCCCN)[C@@H]2C1=O)C(N)=O | > 30 µM | 0.566 µM | 3.73 µM
CSCC[C@H](NC(=O)[C@H](CC(C)C)NC(=O)[C@@H]1CCCN1C(=O)[C@H](Cc1ccccc1)NC(=O)[C@H](Cc1ccccc1)NC(=O)CCCCN)C(N)=O | > 10 µM | 13 µM | 0.0134 µM
CSCC[C@H](NC(=O)[C@H](CC(C)C)NC(=O)CNC(=O)[C@H](Cc1ccccc1)NC(=O)[C@H](Cc1ccccc1)NC(=O)CCCCN)C(N)=O (H-[Ava]FFGLM-NH2) | 11.3 µM | 1.19 µM | 0.038 µM
CSCC[C@H](NC(=O)[C@H](CC(C)C)NC(=O)CNC(=O)[C@@H](NC(=O)[C@H](Cc1ccccc1)NC(=O)CCCCN)C(C)C)C(N)=O (H-[Ava]FVGLM-NH2) | – | 0.094 µM | 0.086 µM
CSCC[C@H](NC(=O)[C@H](CC(C)C)NC(=O)CNC(=O)[C@@H](NC(=O)[C@H](Cc1ccccc1)NC(=O)[C@H](CO)NC(=O)[C@H](CC(=O)O)NC(=O)[C@@H](NC(=O)[C@H](CCCCN)NC(=O)[C@@H](N)Cc1cnc[nH]1)[C@@H](C)O)C(C)C)C(N)=O [NEUROKININ A] | 0.563 µM | – | 0.0137 µM
CSCC[C@H](NC(=O)[C@H](CC(C)C)NC(=O)CNC(=O)[C@@H](NC(=O)[C@H](Cc1ccccc1)NC(=O)[C@H](Cc1ccccc1)NC(=O)[C@H](CC(=O)O)NC(=O)[C@H](Cc1c[nH]cn1)NC(=O)[C@H](CCSC)NC(=O)[C@@H](N)CC(=O)O)C(C)C)C(N)=O [NEUROKININ B] | 0.0063 µM | – | 0.068 µM
CSCC[C@H](NC(=O)[C@H](CC(C)C)NC(=O)CNC(=O)[C@H](Cc1ccccc1)NC(=O)[C@H](Cc1ccccc1)NC(=O)[C@H](CCC(N)=O)NC(=O)[C@H](CCC(N)=O)NC(=O)[C@@H]1CCCN1C(=O)[C@H](CCCCN)NC(=O)[C@@H]1CCCN1C(=O)[C@@H](N)CCCN=C(N)N)C(N)=O [SUBSTANCE P] | 7.5 µM | – | –
H-KDSFFGLM-NH2 | 0.857 µM | 0.033 µM | 0.045 µM
